Laboratory results reported in ChEMBL document CHEMBL2150857, “Design, synthesis and biological evaluation of 5-hydroxy, 5-substituted-pyrimidine-2,4,6-triones as potent inhibitors of gelatinases MMP-2 and MMP-9” (Eur J Med Chem, 2012).

How the values were obtained:
[1] = target: T1, 72 kDa type IV collagenase (Homo sapiens, UniProt P08253); assay: Inhibition of MMP2 using Mca-Pro-Leu-Gly-Leu-Dpa-Ala-Arg as substrate incubated for 30 mins prior to substrate addition measured after 3 hrs by fluorimetric assay
Procedure, shortened: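 It is preincubated with inhibitor at 25 °C for 30 min. Substrate is added from a 25 μM solution and incubated 3 h at 37 °C. Acetic acid quench, fluorescence ex 340/em 405 nm. IC50 from 6 concentrations in triplicate, two runs.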
Target sequence in this assay (P08253 whole entry): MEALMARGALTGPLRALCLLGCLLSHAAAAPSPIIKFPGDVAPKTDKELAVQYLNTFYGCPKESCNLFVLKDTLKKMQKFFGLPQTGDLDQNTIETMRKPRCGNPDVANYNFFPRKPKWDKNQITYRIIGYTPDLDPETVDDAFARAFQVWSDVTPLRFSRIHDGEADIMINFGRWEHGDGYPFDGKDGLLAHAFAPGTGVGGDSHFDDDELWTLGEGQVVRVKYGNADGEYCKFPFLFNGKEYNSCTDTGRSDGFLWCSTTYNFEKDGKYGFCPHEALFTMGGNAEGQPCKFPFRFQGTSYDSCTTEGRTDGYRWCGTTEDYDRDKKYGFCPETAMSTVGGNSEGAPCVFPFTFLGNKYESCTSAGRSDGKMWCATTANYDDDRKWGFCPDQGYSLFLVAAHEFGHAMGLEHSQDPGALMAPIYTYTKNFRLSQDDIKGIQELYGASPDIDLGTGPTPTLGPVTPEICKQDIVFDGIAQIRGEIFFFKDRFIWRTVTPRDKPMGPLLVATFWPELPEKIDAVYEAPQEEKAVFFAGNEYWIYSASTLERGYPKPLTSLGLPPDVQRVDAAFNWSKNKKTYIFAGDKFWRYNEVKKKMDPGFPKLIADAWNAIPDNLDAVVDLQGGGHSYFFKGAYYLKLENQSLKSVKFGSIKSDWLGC

Neutrophil collagenase [2] = target: T2, Neutrophil collagenase (Homo sapiens, UniProt P22894); assay: Inhibition of recombinant MMP8 catalytic site using Mca-Pro-Leu-Gly-Leu-Dpa-Ala-Arg as substrate incubated for 30 mins prior to substrate addition measured after 3 hrs by fluorimetric assay
Procedure, shortened: (§1)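 Recombinant catalytic-domain MMP-8 or MMP-9 (500 pM enzyme solution) is used in Tris-HCl 0.1 M pH 7.5, 0.1 M NaCl, 10 mM CaCl2, 0.05% Brij35, 1 mM APMA. Preincubated with inhibitor 30 min at 25 °C, then substrate (25 μM solution) 3 h at 37 °C. Acetic acid stop, fluorescence 340/405 nm. IC50 from six concentrations in triplicate, run twice.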
Target sequence in this assay (P22894 whole entry): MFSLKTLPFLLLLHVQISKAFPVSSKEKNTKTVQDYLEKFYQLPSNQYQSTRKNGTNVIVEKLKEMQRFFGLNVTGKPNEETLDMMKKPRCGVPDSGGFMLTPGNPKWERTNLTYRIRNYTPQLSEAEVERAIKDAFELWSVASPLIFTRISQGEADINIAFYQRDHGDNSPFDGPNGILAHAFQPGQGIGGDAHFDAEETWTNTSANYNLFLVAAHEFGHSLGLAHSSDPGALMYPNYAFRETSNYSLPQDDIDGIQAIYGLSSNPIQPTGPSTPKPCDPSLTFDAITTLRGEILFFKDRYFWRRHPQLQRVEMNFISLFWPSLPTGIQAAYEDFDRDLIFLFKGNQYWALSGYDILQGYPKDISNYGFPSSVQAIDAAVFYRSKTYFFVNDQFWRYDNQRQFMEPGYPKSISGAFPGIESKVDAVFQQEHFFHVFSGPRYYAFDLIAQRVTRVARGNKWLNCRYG

[3] = target: T3, Matrix metalloproteinase-9 (Homo sapiens, UniProt P14780); assay: Inhibition of recombinant MMP9 catalytic site using Mca-Pro-Leu-Gly-Leu-Dpa-Ala-Arg as substrate incubated for 30 mins prior to substrate addition measured after 3 hrs by fluorimetric assay; procedure, shortened: as §1
T3 sequence (P14780 whole entry): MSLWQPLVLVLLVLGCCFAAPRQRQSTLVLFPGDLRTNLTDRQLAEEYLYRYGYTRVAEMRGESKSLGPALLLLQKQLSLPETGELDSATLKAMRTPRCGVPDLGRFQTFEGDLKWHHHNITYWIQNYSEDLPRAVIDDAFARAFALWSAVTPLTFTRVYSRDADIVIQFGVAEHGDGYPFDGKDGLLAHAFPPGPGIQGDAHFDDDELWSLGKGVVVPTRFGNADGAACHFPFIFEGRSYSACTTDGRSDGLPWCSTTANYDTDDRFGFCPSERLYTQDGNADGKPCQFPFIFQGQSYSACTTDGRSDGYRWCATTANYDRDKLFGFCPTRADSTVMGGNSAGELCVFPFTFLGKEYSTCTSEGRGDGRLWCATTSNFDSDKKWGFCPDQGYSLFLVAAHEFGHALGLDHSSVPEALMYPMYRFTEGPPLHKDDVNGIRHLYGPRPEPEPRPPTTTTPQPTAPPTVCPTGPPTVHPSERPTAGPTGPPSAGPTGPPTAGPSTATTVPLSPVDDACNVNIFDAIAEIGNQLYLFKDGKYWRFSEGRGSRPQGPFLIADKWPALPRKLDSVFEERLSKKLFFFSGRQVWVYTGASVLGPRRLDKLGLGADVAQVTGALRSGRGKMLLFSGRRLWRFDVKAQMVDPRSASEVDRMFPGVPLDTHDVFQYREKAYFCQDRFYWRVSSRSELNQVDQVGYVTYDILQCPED

[4] = target: T1, 72 kDa type IV collagenase; assay: Inhibition of MMP2 using Mca-Pro-Leu-Gly-Leu-Dpa-Ala-Arg as substrate at 10 uM incubated for 30 mins prior to substrate addition measured after 3 hrs by fluorimetric assay
Procedure, shortened: (§2)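 Buffer: Tris-HCl 0.1 M pH 7.5, 0.1 M NaCl, 10 mM CaCl2, 0.05% Brij35, 1 mM APMA. Compound and enzyme 30 min at 25 °C, then substrate (25 μM solution) 3 h at 37 °C. Acetic acid quench, fluorescence ex 340/em 405 nm.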
Target sequence in this assay (P08253 110-660 limits assumed): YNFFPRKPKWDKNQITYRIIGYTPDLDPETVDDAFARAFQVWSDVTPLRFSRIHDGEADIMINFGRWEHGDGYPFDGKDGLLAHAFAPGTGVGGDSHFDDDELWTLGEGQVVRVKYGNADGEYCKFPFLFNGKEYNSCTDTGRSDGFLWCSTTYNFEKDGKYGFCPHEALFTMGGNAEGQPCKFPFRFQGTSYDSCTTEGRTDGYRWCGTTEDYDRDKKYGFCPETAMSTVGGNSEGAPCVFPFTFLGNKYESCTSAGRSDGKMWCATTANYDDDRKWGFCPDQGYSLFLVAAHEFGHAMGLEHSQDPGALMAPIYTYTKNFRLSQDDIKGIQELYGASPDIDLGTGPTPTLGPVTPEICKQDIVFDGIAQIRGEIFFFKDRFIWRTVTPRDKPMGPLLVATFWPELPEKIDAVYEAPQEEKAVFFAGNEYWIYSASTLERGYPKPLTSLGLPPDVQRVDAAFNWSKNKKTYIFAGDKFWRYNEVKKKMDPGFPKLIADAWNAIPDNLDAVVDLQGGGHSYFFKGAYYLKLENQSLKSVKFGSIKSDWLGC

[5] = target: T3, Matrix metalloproteinase-9; assay: Inhibition of recombinant MMP9 catalytic site using Mca-Pro-Leu-Gly-Leu-Dpa-Ala-Arg as substrate at 10 uM incubated for 30 mins prior to substrate addition measured after 3 hrs by fluorimetric assay
Procedure, shortened: (§3)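 Percent inhibition against control at a single concentration is measured on recombinant catalytic-domain MMP-8 or MMP-9 (500 pM enzyme solution). Tris-HCl 0.1 M pH 7.5 buffer with NaCl, CaCl2, Brij35, 1 mM APMA. Compound and enzyme 30 min at 25 °C, then substrate (25 μM solution) 3 h at 37 °C. Acetic acid stop, fluorescence 340/405 nm.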

[6] = target: T3, Matrix metalloproteinase-9; assay: Inhibition of recombinant MMP9 catalytic site using Mca-Pro-Leu-Gly-Leu-Dpa-Ala-Arg as substrate at 100 uM incubated for 30 mins prior to substrate addition measured after 3 hrs by fluorimetric assay; procedure, shortened: as §3
Neutrophil collagenase [7] = target: T2, Neutrophil collagenase; assay: Inhibition of recombinant MMP8 catalytic site using Mca-Pro-Leu-Gly-Leu-Dpa-Ala-Arg as substrate at 100 uM incubated for 30 mins prior to substrate addition measured after 3 hrs by fluorimetric assay; procedure, shortened: as §3
Target sequence in this assay (P22894 101-467 limits assumed): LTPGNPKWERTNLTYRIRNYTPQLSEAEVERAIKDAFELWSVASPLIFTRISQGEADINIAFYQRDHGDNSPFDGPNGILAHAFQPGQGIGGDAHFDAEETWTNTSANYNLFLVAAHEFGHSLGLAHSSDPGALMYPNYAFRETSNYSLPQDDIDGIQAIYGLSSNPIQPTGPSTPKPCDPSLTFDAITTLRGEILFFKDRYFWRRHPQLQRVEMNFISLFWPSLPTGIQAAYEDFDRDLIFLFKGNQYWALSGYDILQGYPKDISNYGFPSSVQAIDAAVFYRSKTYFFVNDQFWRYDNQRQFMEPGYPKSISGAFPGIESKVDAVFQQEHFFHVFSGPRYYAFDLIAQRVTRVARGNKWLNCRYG

[8] = target: T1, 72 kDa type IV collagenase; assay: Inhibition of MMP2 using Mca-Pro-Leu-Gly-Leu-Dpa-Ala-Arg as substrate at 100 uM incubated for 30 mins prior to substrate addition measured after 3 hrs by fluorimetric assay; procedure, shortened: as §2
Target sequence in this assay (P08253 110-660 limits assumed): as the sequence (P08253 110-660 limits assumed) above

SMILES | IC50 [1] [nM] | IC50 (Neutrophil collagenase [2]) [nM] | IC50 [3] [nM] | other results
CC(=O)c1ccc(-c2ccc(C(=O)CC3(O)C(=O)NC(=O)NC3=O)cc2)cc1 | 30 | 109 | 170 | –
O=C1NC(=O)C(O)(CC(=O)c2ccc(-c3ccc(CO)cc3)cc2)C(=O)N1 | 148 | 210 | 561 | –
O=C1NC(=O)C(O)(CC(=O)c2ccccc2)C(=O)N1 | – | – | – | inhibition [4]: 0%
CN(C)C(=O)c1ccc(-c2ccc(C(=O)CC3(O)C(=O)NC(=O)NC3=O)cc2)cc1 | 1340 | 2020 | 3010 | –
COc1ccc(-c2ccc(C(=O)CC3(O)C(=O)NC(=O)NC3=O)cc2)cc1 | 121 | 184 | 141 | –
O=C1NC(=O)C(O)(CC(=O)c2ccc(C(F)(F)F)cc2)C(=O)N1 | – | – | – | inhibition [5]: 11%
O=C1NC(=O)C(O)(CC(=O)c2ccc(-c3ccsc3)cc2)C(=O)N1 | 181 | 153 | 159 | –
O=C1NC(=O)C(O)(CC(=O)c2ccc(-c3ccc(OC(F)(F)F)cc3)cc2)C(=O)N1 | 143 | 715 | 21 | –
O=C(Cc1ccc(-c2ccccc2)cc1)CC1(O)C(=O)NC(=O)NC1=O | – | – | – | inhibition [6]: 21%; inhibition (Neutrophil collagenase [7]): 26%; inhibition [8]: 10%
O=C1NC(=O)C(O)(CC(=O)c2ccc(-c3cccc([N+](=O)[O-])c3)cc2)C(=O)N1 | 8100 | 2600 | 27500 | –
O=C1NC(=O)C(O)(CC(=O)c2ccc(-c3ccc(Cl)cc3)cc2)C(=O)N1 | 278 | 271 | 66 | –
CSc1ccc(-c2ccc(C(=O)CC3(O)C(=O)NC(=O)NC3=O)cc2)cc1 | 120 | 313 | 86 | –
CS(=O)(=O)c1ccc(-c2ccc(C(=O)CC3(O)C(=O)NC(=O)NC3=O)cc2)cc1 | 58 | 66 | 650 | –
Cc1ccc(-c2ccc(C(=O)CC3(O)C(=O)NC(=O)NC3=O)cc2)cc1 | 301 | 336 | 103 | –
O=C1NC(=O)C(O)(CC(=O)c2ccc([N+](=O)[O-])cc2)C(=O)N1 | – | 63000 | – | inhibition [4]: 0%; inhibition [5]: 8%
CC(=O)C(c1ccc(-c2ccccc2)cc1)C1(O)C(=O)NC(=O)NC1=O (centres undefined) | – | – | – | inhibition [6]: 28%; inhibition (Neutrophil collagenase [7]): 71%; inhibition [8]: 38%
